Reference: PMC3536955 (Osteoporosis International, 2012)

What was measured:
Type in all cases: in vivo, postmenopausal Japanese women
[1] = Pharmacokinetics: plasma teriparatide acetate concentration
Method in brief: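 Plasma was sampled before and at 15, 30, 45, 60, 90, 120, 180, 240, 360 and 720 min after one s.c. injection at 0800 h in postmenopausal women. Drug was assayed with a rat PTH IRMA kit (range 10 to 1,000 pg/mL). Cmax, AUClast, AUCinf, Tmax and T1/2 were derived for active-dose recipients only. Concentrations are given as mean ± SD.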

intact PTH = assay: Serum intact PTH; details: n = 10
Method in brief: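 Intact PTH in serum was measured by electrochemiluminescence immunoassay. Postmenopausal women aged 60–79 y were randomised double-blind to placebo or a single s.c. dose, given at 0800 h straight after baseline sampling. Blood was drawn at 15, 30, 45, 60, 90, 120, 180, 240, 360 and 720 min, then mornings of days 2, 4, 6, 8, 11, 13 and 15. Baseline median and follow-up distribution were reported.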

[2] = test system: 1,25-Dihydroxy vitamin D (1,25(OH)2D); assay: Serum 1,25; details: n = 10
Method in brief: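 Serum 1,25(OH)2D was measured by radio receptor assay (inter-assay CV 11.3–13.2 %), with each participant's samples in a single batch. Women aged 60–79 y received one s.c. injection or placebo at 0800 h after baseline blood, in a double-blind randomised design. Sampling ran from 15–720 min and on mornings of days 2, 4, 6, 8, 11, 13 and 15. Median baseline and follow-up distribution were tabulated.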

osteocalcin = assay: Bone formation marker serum osteocalcin; details: n = 10
Method in brief: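 Women aged 60–79 y were randomised double-blind to placebo or one s.c. injection at 0800 h, given after baseline blood. Serum was sampled 15–720 min post-dose, then each morning on days 2, 4, 6, 8, 11, 13 and 15. Osteocalcin was measured by BGP-IRMA (inter-assay CV 4.7–7.6 %), in a single batch per participant. Values were summarised as baseline median and follow-up distribution.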

P1NP = assay: Bone formation marker serum P1NP; details: n = 10
Method in brief: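 Randomised, double-blind, placebo-controlled trial in women aged 60–79 y. A single s.c. dose was given at 0800 h after baseline sampling. Serum was drawn 15–720 min post-dose and on mornings of days 2, 4, 6, 8, 11, 13 and 15. P1NP was measured by radioimmunoassay (inter-assay CV 2.7–5.0 %), with each subject's samples in one batch. Median baseline and follow-up distribution were reported.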

[3] = 4 to 15 days, 28.2 μg single s.c.
[4] = 4 to 15 days, 56.5 μg single s.c.

Molecule CC[C@H](C)[C@H](NC(=O)[C@H](CCC(=O)O)NC(=O)[C@H](CO)NC(=O)[C@@H](NC(=O)[C@@H](N)CO)C(C)C)C(=O)N[C@@H](CCC(N)=O)C(=O)N[C@@H](CC(C)C)C(=O)N[C@@H](CCSC)C(=O)N[C@@H](Cc1cnc[nH]1)C(=O)N[C@@H](CC(N)=O)C(=O)N[C@@H](CC(C)C)C(=O)NCC(=O)N[C@@H](CCCCN)C(=O)N[C@@H](Cc1cnc[nH]1)C(=O)N[C@@H](CC(C)C)C(=O)N[C@@H](CC(N)=O)C(=O)N[C@@H](CO)C(=O)N[C@@H](CCSC)C(=O)N[C@@H](CCC(=O)O)C(=O)N[C@@H](CCCN=C(N)N)C(=O)N[C@H](C(=O)N[C@@H](CCC(=O)O)C(=O)N[C@@H](Cc1c[nH]c2ccccc12)C(=O)N[C@@H](CC(C)C)C(=O)N[C@@H](CCCN=C(N)N)C(=O)N[C@@H](CCCCN)C(=O)N[C@@H](CCCCN)C(=O)N[C@@H](CC(C)C)C(=O)N[C@@H](CCC(N)=O)C(=O)N[C@@H](CC(=O)O)C(=O)N[C@H](C(=O)N[C@@H](Cc1cnc[nH]1)C(=O)N[C@@H](CC(N)=O)C(=O)N[C@@H](Cc1ccccc1)C(=O)O)C(C)C)C(C)C [teriparatide] has a Tmax ([1]; female, human, sc) of 1 h, an AUC(0-inf) ([1]; female, human, sc, 28.2 ug) of 0.468 ng·h/mL and an AUC(0-inf) ([1]; female, human, sc, 56.5 ug) of 0.879 ng·h/mL. The AUC(0-t) ([1]; female, human, sc, 56.5 ug) was 0.832 ng·h/mL, the “time after injection at which teriparatide concentration disappeared” value ([1]; single s.c. injection 28.2 or 56.5 μg) was 6 h and the “Intact-PTH, Max” value (intact PTH; 2 to 24 h, 28.2 μg single s.c.) was 66.0 pg/mL. The “Intact-PTH, Median” value (intact PTH; 2 to 24 h, 28.2 μg single s.c.) was 34.5 pg/mL, the “Intact-PTH, Min” value (intact PTH; 2 to 24 h, 28.2 μg single s.c.) was 17.0 pg/mL and the “Intact-PTH, Max” value (intact PTH; 2 to 24 h, 56.5 μg single s.c.) was 65.0 pg/mL. For the same molecule, the “Intact-PTH, Median” value (intact PTH; 2 to 24 h, 56.5 μg single s.c.) was 35.0 pg/mL, the “Intact-PTH, Min” value (intact PTH; 2 to 24 h, 56.5 μg single s.c.) was 18.0 pg/mL and the “Intact-PTH, Max” value (intact PTH; [3]) was 64.0 pg/mL. The “Intact-PTH, Median” value (intact PTH; [3]) was 45.5 pg/mL, the “Intact-PTH, Min” value (intact PTH; [3]) was 25.0 pg/mL and the “Intact-PTH, Max” value (intact PTH; [4]) was 109.0 pg/mL. For the same molecule, the “Intact-PTH, Median” value (intact PTH; [4]) was 49.0 pg/mL, the “Intact-PTH, Min” value (intact PTH; [4]) was 26.0 pg/mL and the “1,25(OH)2D, Max” value ([2]; 2 to 24 h, 28.2 μg single s.c.) was 118.0 pg/mL. The “1,25(OH)2D, Median” value ([2]; 2 to 24 h, 28.2 μg single s.c.) was 67.5 pg/mL, the “1,25(OH)2D, Min” value ([2]; 2 to 24 h, 28.2 μg single s.c.) was 37.0 pg/mL and the “1,25(OH)2D, Max” value ([2]; 2 to 24 h, 56.5 μg single s.c.) was 136.0 pg/mL. For the same molecule, the “1,25(OH)2D, Median” value ([2]; 2 to 24 h, 56.5 μg single s.c.) was 70.5 pg/mL, the “1,25(OH)2D, Min” value ([2]; 2 to 24 h, 56.5 μg single s.c.) was 33.0 pg/mL and the “1,25(OH)2D, Max” value [2, 3] was 99.0 pg/mL. For the same molecule, the “1,25(OH)2D, Median” value [2, 3] was 56.0 pg/mL, the “1,25(OH)2D, Min” value [2, 3] was 21.0 pg/mL and the “1,25(OH)2D, Max” value [2, 4] was 94.0 pg/mL. The “1,25(OH)2D, Median” value [2, 4] was 54.0 pg/mL, the “1,25(OH)2D, Min” value [2, 4] was 18.0 pg/mL and the “Serum osteocalcin, Max” value (osteocalcin; 2 to 24 h, 28.2 μg single s.c.) was 12.7 ng/mL. The “Serum osteocalcin, Median” value (osteocalcin; 2 to 24 h, 28.2 μg single s.c.) was 7.6 ng/mL, the “Serum osteocalcin, Min” value (osteocalcin; 2 to 24 h, 28.2 μg single s.c.) was 4.6 ng/mL and the “Serum osteocalcin, Max” value (osteocalcin; 2 to 24 h, 56.5 μg single s.c.) was 16.7 ng/mL. For the same molecule, the “Serum osteocalcin, Median” value (osteocalcin; 2 to 24 h, 56.5 μg single s.c.) was 7.4 ng/mL, the “Serum osteocalcin, Min” value (osteocalcin; 2 to 24 h, 56.5 μg single s.c.) was 3.2 ng/mL and the “Serum osteocalcin, Max” value (osteocalcin; [3]) was 12.2 ng/mL. The “Serum osteocalcin, Median” value (osteocalcin; [3]) was 8.1 ng/mL, the “Serum osteocalcin, Min” value (osteocalcin; [3]) was 4.6 ng/mL and the “Serum osteocalcin, Max” value (osteocalcin; [4]) was 17.9 ng/mL. For the same molecule, the “Serum osteocalcin, Median” value (osteocalcin; [4]) was 7.9 ng/mL, the “Serum osteocalcin, Min” value (osteocalcin; [4]) was 4.3 ng/mL and the “Serum P1NP, Max” value (P1NP; 2 to 24 h, 28.2 μg single s.c.) was 77.4 ng/mL. The “Serum P1NP, Median” value (P1NP; 2 to 24 h, 28.2 μg single s.c.) was 47.4 ng/mL, the “Serum P1NP, Min” value (P1NP; 2 to 24 h, 28.2 μg single s.c.) was 28.0 ng/mL and the “Serum P1NP, Max” value (P1NP; 2 to 24 h, 56.5 μg single s.c.) was 101.0 ng/mL. The “Serum P1NP, Median” value (P1NP; 2 to 24 h, 56.5 μg single s.c.) was 49.1 ng/mL, the “Serum P1NP, Min” value (P1NP; 2 to 24 h, 56.5 μg single s.c.) was 13.0 ng/mL and the “Serum P1NP, Max” value (P1NP; [3]) was 80.2 ng/mL. The “Serum P1NP, Median” value (P1NP; [3]) was 53.5 ng/mL and the “Serum P1NP, Min” value (P1NP; [3]) was 30.7 ng/mL.
